Test results: the EternaBench riboswitch data

Columns and labels:
MS2 coat protein [1] = assay: apparent Kd, MS2 coat protein; higher = weaker binding; RNA-MaP array
Method in brief: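 Designed RNAs were produced on an Illumina sequencing chip by transcription of sequenced DNA templates. Binding to fluorescently labeled MS2 coat protein (1.5 nM to 3 μM) was measured at room temperature with or without input ligand. The apparent Kd is the median of per-cluster binding-curve fits. Designs were excluded when measured on fewer than 10 clusters.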

MS2 coat protein [2] = assay: apparent Kd, MS2 coat protein; higher = weaker binding; RNA-MaP array; FMN 200 µM where present
Method in brief: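 Stalled E. coli RNA polymerase transcribed each design on Illumina sequencing-chip clusters. The clusters were titrated with SNAP-549-labelled MS2 coat protein, starting at 0.7 or 1.5 nM and doubling up to 3 µM, first without ligand and then with constant ligand, in 100 mM Tris-HCl pH 7.5, 80 mM KCl, 4 mM MgCl2, BSA, DTT, yeast tRNA and Tween-20. Green signal was normalised to red-channel RNA signal and to the control-cluster median Fmax. The apparent Kd is the median of filtered binding-curve fits made for each cluster.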

[3] = designed as: OFF switch for flavin mononucleotide, no ligand
[4] = ligand present: flavin mononucleotide, designed as: OFF switch for flavin mononucleotide
[5] = designed as: ON switch for flavin mononucleotide, no ligand
[6] = ligand present: flavin mononucleotide, designed as: ON switch for flavin mononucleotide
[7] = designed as: ON switch for tryptophan, no ligand
[8] = ligand present: tryptophan, designed as: ON switch for tryptophan
[9] = designed as: ON switch for theophylline, no ligand
[10] = ligand present: theophylline, designed as: ON switch for theophylline

Sequence	apparent Kd (MS2 coat protein [1]; [3])	apparent Kd (MS2 coat protein [1]; [4])	other results
GUCGAGAUUCAAGGAUAUCCGAUCUUACGCAUAGUAGAAUGACAUGAGGAUCACCCAUGUGUCCAGGAGAAGGUGAAUGGAUUU	33.3 nM	21.6 nM	–
UUACAGUCAGGAUAUUGAGUCACCCACAUGAGGAUCACCCAUGUACCUCGAAAACUGGAGCAAGAAGGGACUGCUG	18.9 nM	26.4 nM	–
GGAUAAACUCAGAAGGAACGGCUCAAGUAAUAGUAAGGAUAUGACUGUAGGACUACAUGAGGAUCACCCAUGUUGAUGAAACAG	–	–	apparent Kd (MS2 coat protein [1]; [5]): 8.03 nM; apparent Kd (MS2 coat protein [1]; [6]): 7.91 nM
CGCUGUUGGCAGGAUAUAUUCGCAGCCCAGGCAAUAGAAGGGCCGACAUGAGGAUCACCCAUGUGUCUACAGGG	117 nM	341 nM	–
AAUAGCUAAGGAUAUACGUACUCAGAGUGAUAAAUCAAAUAACAUGAGGAUCACCCAUGUAGAAGGAAGAAAUA	30.9 nM	26.1 nM	–
GACGCGAGCGCACUUACAUGAGGAUCACCCAUGUGUUCCGAAAGAAGGGCUAGUGUACCCGCAGAGCAGGAUAUUUCGAUUUGC	–	–	apparent Kd (MS2 coat protein [1]; [5]): 186 nM; apparent Kd (MS2 coat protein [1]; [6]): 121 nM
AAAGCCUUUCUAGGAUAUCAAUACAGUCGUGGUUGAGAAGGAGAAACUGCGUUCUAGACAUGAGGAUCACCCAUGUCCUCAAUG	–	–	apparent Kd (MS2 coat protein [1]; [5]): 98.6 nM; apparent Kd (MS2 coat protein [1]; [6]): 71.9 nM
AACAUGUCUCAAGGAUAUAAAACGCUAAAUGGCUUAGAAGGUGAGGCCGCUGUGAGGAUCCCUGACAUGAGGAUCACCCAUGUC	–	–	apparent Kd (MS2 coat protein [1]; [5]): 10.8 nM; apparent Kd (MS2 coat protein [1]; [6]): 9.76 nM
AUUGUGAACCUGAUCGUAUAAUGUAGCGAUACCAGUAUAAUACAUUACCCUUGGCAGCGCGACACAUGAGGAUCACCCAUGUAAG	–	–	apparent Kd (MS2 coat protein [1]; designed as: OFF switch for theophylline, no ligand): 26.5 nM; apparent Kd (MS2 coat protein [1]; ligand present: theophylline, designed as: OFF switch for theophylline): 39.4 nM
ACCACAGAGUAGAAGGUCCGACACGGCUCGUCGGAAGGAUAUACAUAUUGUUAGAGAUGGGAACAUGAGGAUCACCCAUGUGUC	–	–	apparent Kd (MS2 coat protein [1]; [5]): 16.2 nM; apparent Kd (MS2 coat protein [1]; [6]): 9.9 nM
AACAUGAGGAUCACCCAUGUCGGGUAUAGGAAUGUGUGUCUGCAGGAUAUGCCUUGCAUUGCAUAGCAGAAGGGCACGGCUCAG	125 nM	64.2 nM	–
GAACAACAUGAGGAUCACCCAUGUGACAGCCGUCAAGGAUAUUCCGGGAAAGGAGGUCCGGAAGAAGGUGAUCGUA	–	–	apparent Kd (MS2 coat protein [1]; [5]): 265 nM; apparent Kd (MS2 coat protein [1]; [6]): 341 nM
GUUCGUAGGUAGGAUAUAAGAGCUGUACUCUUCUUAGAAGGACCCACAUGAGGAUCACCCAUGUUUUGGGCGUG	10.3 nM	35.5 nM	–
GCUGUAGAAGGAUAUCACAGGAUGGACAUGAGGAUCACCCAUGUUCUUUACUCCGCACCUUGAGAAGGUCUAAGUC	6.27 nM	5.88 nM	–
CAGUGAGAGUCGGCCGCCACUUAACGCAAGUAGCGCAACCCAAAACAUGAGGAUCACCCAUGUCGAAGGACCGGGACAAUGAGCG	–	–	apparent Kd (MS2 coat protein [1]; [7]): 12.9 nM; apparent Kd (MS2 coat protein [1]; [8]): 12.2 nM
ACCCAUUUGUUAGGAUAUGACUCGAGACAGGUACAUGAGGAUCACCCAUGUUGUACAGGACCGUCUCAGAAGGAACGAACGUAU	9.64 nM	8.75 nM	–
CCCAUACAUGAGGAUCACCCAUGUGUUGAUACCAGCAUAUGUAGAUGCCCUUGGCAGCAAGCUUGGGUCACUGGAAAACAUCUAA	–	–	apparent Kd (MS2 coat protein [1]; [9]): 25.9 nM; apparent Kd (MS2 coat protein [1]; [10]): 56.5 nM
UCAUGGUCAGGAUAUACGAUUAGACAUGGCUUCGAUAAGUCGUAGAAGGGACAUGAGGAUCACCCAUGUAGCAA	109 nM	33.5 nM	–
UCGGUUCGCGGAGGAUAUACUUCACUUCAGGAAGUAGAAGGCCGGCGGUGCUAAGGGUCACAUGAGGAUCACCCAUGUCUUCAC	–	–	apparent Kd (MS2 coat protein [1]; [5]): 30.6 nM; apparent Kd (MS2 coat protein [1]; [6]): 20.7 nM
UUAAUACAUGAGGAUCACCCAUGUUAGGAUAUAGAAAUCGCUGGUGCGAGAAGACAGGCUAGAAGGAACACGGA	10.2 nM	9.62 nM	–
GCGCGCGUAGUCAGGAUAUGGUAUAAGUAACUUGGCCAGAAGGGACAUGAGGAUCACCCAUGUGCAUUGCUAGC	9.16 nM	9.47 nM	–
UUGUCCCGAGGAUAUGAGAGGGAGUACAUGAGGAUCACCCAUGUCAUGAAUCUUCAUAUCUCAGAAGGCGGUUGAU	4.85 nM	6.24 nM	–
UGAUUACAUGAGGAUCACCCAUGUGACUACGCCUCAGGAUAUGAUGACAAAUUCUAGAAGUCAGAAGGGAGUUUGU	–	–	apparent Kd (MS2 coat protein [1]; [5]): 29.1 nM; apparent Kd (MS2 coat protein [1]; [6]): 21.3 nM

Sequence	apparent Kd (MS2 coat protein [1]; [3])	apparent Kd (MS2 coat protein [1]; [4])	other results
ACCCGACAAGUGAGGAUAUUGAUAAGAGGAGCUUACAAGAAGGCACAUGAGGAUCACCCAUGUAUUAAGUGAAG	7.97 nM	9.8 nM	–
UUUUCUGAGGAGAAGGACGACCACAAACAUGAGGAUCACCCAUGUCUUACUAUCUGACCGCCAUCGUAGGAUAUCCCGAGGGAG	–	–	apparent Kd (MS2 coat protein [1]; [5]): 11.2 nM; apparent Kd (MS2 coat protein [1]; [6]): 10.2 nM
UCGAUGGUAUCUGAUACCAGUAGCGUGCGUUACAUGAGGAUCACCCAUGUGCCUAUACUUUACCCUUGGCAGCAGUGGAUUCGAU	–	–	apparent Kd (MS2 coat protein [1]; [9]): 207 nM; apparent Kd (MS2 coat protein [1]; [10]): 58.5 nM
CGGCAACUGUAGAAGGAGCAUCCCACAUCUAAGCUAGGAUAUACGUAAUGUAUGUACAUGAGGAUCACCCAUGUGUGCACCAGG	26.4 nM	24.2 nM	–
GUUAGUUACACGGCCGCCACUCUUUGGCUUGGCUCAAGCUCCCAACAUGAGGAUCACCCAUGUCAGAGGACCGGGUGAACAACGU	–	–	apparent Kd (MS2 coat protein [1]; [7]): 134 nM; apparent Kd (MS2 coat protein [1]; [8]): 112 nM
CCACGCUCAGUUAGGAUAUGAUCCAUUACCAGUGAUCAGAAGGAACAUGAGGAUCACCCAUGUACAGUACGAGA	9.62 nM	14.2 nM	–
AUACUAAACAUGAGGAUCACCCAUGUGACGUCAGGUCAGUUGAGAAGGCUAGGGAUGCUAGAUGUAGAGGAUAUCAGCGACGGA	15.4 nM	9.76 nM	–
CACGGCAUUGAGAAGGGAGUGACAUGGAACUGCUCAGGAUAUCAACACACAUUGUUAAAGAAAACAUGAGGAUCACCCAUGUUC	–	–	apparent Kd (MS2 coat protein [1]; [5]): 11.2 nM; apparent Kd (MS2 coat protein [1]; [6]): 9.28 nM
UGGUCACAUGAGGAUCACCCAUGUAAGGAUAUCCGCGCCAUAGAGGAAAAGACGGUAUGGAGAAGGUACAGCUU	29.9 nM	26.9 nM	–
AGCGAAUAAGGAUAUACGUGAAAAGCACUUAGAGUUGGAUCACAUGAGGAUCACCCAUGUAGAAGGUAUGACGA	18.6 nM	15.7 nM	–
GGGUACAUCUAGAAGGAGAAUCCUCUUGACAUGAGGAUCACCCAUGUCGUAGUCAAGACUAAAAUCUAGGAUAUAGCUGUGCGU	233 nM	165 nM	–
GACGUGGAGUCAGGAUAUCGACGACAUUCUUAGCGAGAAGGGACCUAGCUUAGAUCAACAUGAGGAUCACCCAUGUCGAGUUUC	21.7 nM	20.4 nM	–
GUUCUGCAUAAGGAUAUAUGAGCACACGCAGACAUAGAAGGUAUGACAUGAGGAUCACCCAUGUCCUCUCGAGA	8.5 nM	8.65 nM	–
CGGAGUAUGACGGCCGCCACUUGCCGGGCGCAGCUGGCUGCUUGACAUGAGGAUCACCCAUGUCCAAGGACCGGGUCAUUCCUCG	–	–	apparent Kd (MS2 coat protein [1]; [7]): 121 nM; apparent Kd (MS2 coat protein [1]; [8]): 83.9 nM
GUGUACUUUGAAGGAUAUAACGGCGGCAUUUUCUUAGAAGGUCAAGGGACAUGAGGAUCACCCAUGUUAACAUUGGUUCUAACA	10.6 nM	17.5 nM	–
AUCGACAAAGGAUAUGAUGCGAAUGACAUGAGGAUCACCCAUGUGGAGCCAAGUGUCCCGUCAGAAGGUUGUACGU	152 nM	313 nM	–
AGAAUAUGAAUAGGAUAUCUGCGUAAUGAUAAAAGAGAAGGAAUUAGAAGUAUUACAUGAGGAUCACCCAUGUUUGAUAAGAAA	–	–	apparent Kd (MS2 coat protein [1]; [5]): 9.61 nM; apparent Kd (MS2 coat protein [1]; [6]): 8.77 nM
CUCUUGCGGUUAGGAUAUUCCCUUGAAAACAAUGAAGAAGGAACCAGAUGAUCACAUGUCCUACAUGAGGAUCACCCAUGUUAA	353 nM	211 nM	–
UUCGCCACGCAAGGAUAUGAUACUUAUUGCUGUUCAGAAGGUGCGACAUGAGGAUCACCCAUGUGGUGUGUCCAGGGAGGCUAG	333 nM	336 nM	–
UCCUGACCGAGAGGUAGGAGUGGUAGAAGGCGACCGGUGCCAGAUGACAUGAGGAUCACCCAUGUCGAGGAUAUACCACAGAAU	–	–	apparent Kd (MS2 coat protein [2]; [3]): 7.45 nM; apparent Kd (MS2 coat protein [2]; [4]): 14.1 nM
AGUGUCAUCGAGAAGGCCUUAACAUGAGGAUCACCCAUGUUGUAACAUGGGAGGAUAUCGAUGAUACAGCUACGUUUCGUAGCA	–	–	apparent Kd (MS2 coat protein [2]; [5]): 412 nM; apparent Kd (MS2 coat protein [2]; [6]): 25.5 nM
UUCUUACGAGGAUAUCGAUUGUGGUACAUGAGGAUCACCCAUGUAUGUGAUAUUGUAUUUCGAGAAGGCGUUCAGU	–	–	apparent Kd (MS2 coat protein [2]; [3]): 26.4 nM; apparent Kd (MS2 coat protein [2]; [4]): 24.1 nM
